pKi: −log10 of the molar value.
Assays:
[1] = molecular target: Sodium-dependent dopamine transporter (Homo sapiens, UniProt Q01959); assay: Binding affinity for dopamine transporter expressed in […] cells; assay type: cell-based
Outline: (§1)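 Membranes from confluent pig kidney LLC-PK₁ cells stably expressing the respective transporter, homogenized and pelleted, 30–40 μg protein. Incubated with 0.4 nM [¹²⁵I]IPT or [¹²⁵I]IDAM and 8–10 competitor concentrations (10⁻¹⁰ to 10⁻⁵ M) in 50 mM Tris-HCl pH 7.4, 120 mM NaCl, 0.1% BSA, 1 h at room temperature. Nonspecific binding was defined with 10 μM CFT for IPT and 1 μM IDAM for IDAM. Filtration, gamma counting, nonlinear regression for Ki.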

[2] = molecular target: Sodium-dependent serotonin transporter (Homo sapiens, UniProt P31645); assay: Binding affinity for serotonin transporter expressed in […] cells; assay type: cell-based; outline: as §1
Sequence of Sodium-dependent serotonin transporter (P31645 whole entry): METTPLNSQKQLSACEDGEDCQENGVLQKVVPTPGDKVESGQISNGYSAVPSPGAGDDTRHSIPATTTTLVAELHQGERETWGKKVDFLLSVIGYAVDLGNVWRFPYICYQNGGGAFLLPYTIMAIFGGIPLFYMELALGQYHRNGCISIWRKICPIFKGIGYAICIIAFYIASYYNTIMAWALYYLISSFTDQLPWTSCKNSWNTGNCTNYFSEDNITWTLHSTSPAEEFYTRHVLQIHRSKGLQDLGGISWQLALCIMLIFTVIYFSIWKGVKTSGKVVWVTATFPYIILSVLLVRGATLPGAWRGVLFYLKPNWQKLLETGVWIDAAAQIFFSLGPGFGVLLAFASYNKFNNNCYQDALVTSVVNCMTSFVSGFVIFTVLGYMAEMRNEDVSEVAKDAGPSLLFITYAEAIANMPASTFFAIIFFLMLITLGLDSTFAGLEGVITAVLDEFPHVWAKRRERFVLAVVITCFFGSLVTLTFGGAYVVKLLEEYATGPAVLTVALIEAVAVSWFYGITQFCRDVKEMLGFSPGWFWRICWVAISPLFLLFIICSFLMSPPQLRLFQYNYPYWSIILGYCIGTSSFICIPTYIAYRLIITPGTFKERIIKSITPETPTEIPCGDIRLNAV

Sequence of Sodium-dependent dopamine transporter (Q01959 whole entry): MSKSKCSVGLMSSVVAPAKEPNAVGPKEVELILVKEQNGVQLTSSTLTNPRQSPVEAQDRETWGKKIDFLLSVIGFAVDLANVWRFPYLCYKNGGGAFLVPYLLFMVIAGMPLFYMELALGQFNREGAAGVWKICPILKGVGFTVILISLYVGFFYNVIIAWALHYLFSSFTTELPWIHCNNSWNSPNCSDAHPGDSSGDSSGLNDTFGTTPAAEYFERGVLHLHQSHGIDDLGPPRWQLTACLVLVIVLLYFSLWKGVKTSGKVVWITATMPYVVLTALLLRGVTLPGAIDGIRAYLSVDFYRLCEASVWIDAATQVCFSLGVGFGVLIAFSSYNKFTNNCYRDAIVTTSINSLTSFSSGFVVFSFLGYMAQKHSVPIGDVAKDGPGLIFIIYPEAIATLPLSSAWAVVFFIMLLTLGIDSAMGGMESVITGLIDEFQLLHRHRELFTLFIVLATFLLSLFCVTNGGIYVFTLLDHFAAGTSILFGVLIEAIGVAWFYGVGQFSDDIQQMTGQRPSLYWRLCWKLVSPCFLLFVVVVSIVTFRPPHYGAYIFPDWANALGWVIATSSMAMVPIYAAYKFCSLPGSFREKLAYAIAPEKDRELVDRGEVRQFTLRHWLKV

Compound	pKi [1]	pKi [2]
CN(C)Cc1ccccc1Cc1ccc(I)cc1N	< 6.00	7.31
CN(C)Cc1ccccc1Sc1ccc(I)cc1N	6.08	11.00
CN(C)Cc1ccccc1Sc1ccc(C#N)cc1N [DASB]	< 6.00	

The next lines start with the values.

pKi [1]	pKi [2]	Compound
< 6.00	10.05	CN(C)Cc1ccccc1Sc1ccc(I)cc1CO
< 6.00	9.92	CN(C)Cc1ccccc1Oc1ccc(I)cc1CO

From ChEMBL document CHEMBL1137220, “2-(2-(dimethylaminomethyl)phenoxy)-5-iodophenylamine: an improved serotonin transporter imaging agent” (J Med Chem, 2004)
